Screening data as filed in PubChem BioAssay.
Only some compounds are listed: those with a hit (about 2.5% of all), similar ones and a draw of the others.
Efflux pump inh = inhibitors of Candida efflux pumps in yeast, primary screen, S. cerevisiae, Nile Red, multiplex; inhibition, % at 10 µM; S. cerevisiae Candida pump triplex; AID 485275, 2010; actives 0.44% (n = 330,000);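 active means plate passing quality check with inhibition over a set limit, or well fluorescence over plate mean plus 4 SD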;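 further: Nile Red retained in pooled yeast measured as flow cytometry median fluorescence; higher means more Nile Red kept so more efflux inhibition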
ABCG2 block = ABCG2 efflux pump inhibitors, primary screen, multiplex with ABCB1, IgMXP3 cells, flow cytometry. Broad substrate specificity ATP-binding cassette transporter ABCG2 (Homo sapiens), Q9UNQ0. JC-1 efflux. inhibition, % at 6.6 µM. actives 0.1% (n = 190,000). AID 1325, 2008;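 active means inhibition above 80%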
Target sequence (Q9UNQ0 whole entry, looked up): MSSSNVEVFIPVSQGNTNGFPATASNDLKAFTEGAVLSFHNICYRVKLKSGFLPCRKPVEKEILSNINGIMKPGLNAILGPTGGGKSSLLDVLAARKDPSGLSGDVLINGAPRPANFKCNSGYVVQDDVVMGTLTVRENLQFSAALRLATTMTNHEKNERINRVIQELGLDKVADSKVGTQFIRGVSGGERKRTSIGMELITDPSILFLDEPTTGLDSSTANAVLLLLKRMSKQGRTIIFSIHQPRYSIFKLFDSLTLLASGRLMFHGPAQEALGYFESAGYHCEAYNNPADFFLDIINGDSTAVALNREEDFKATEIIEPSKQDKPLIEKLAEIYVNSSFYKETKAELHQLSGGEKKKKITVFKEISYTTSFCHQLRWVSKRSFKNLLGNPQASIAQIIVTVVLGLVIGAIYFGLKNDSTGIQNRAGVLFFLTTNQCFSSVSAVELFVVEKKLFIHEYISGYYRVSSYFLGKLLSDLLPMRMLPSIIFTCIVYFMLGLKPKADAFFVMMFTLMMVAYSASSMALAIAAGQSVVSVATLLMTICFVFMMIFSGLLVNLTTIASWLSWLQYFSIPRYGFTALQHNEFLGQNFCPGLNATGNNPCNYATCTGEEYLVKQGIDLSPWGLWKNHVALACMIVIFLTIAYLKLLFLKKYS
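Times: 10 min at 25 °C | Test system: Two drug-resistant human cell lines, ABCG2 and ABCB1 | Quantity: 3 million cells/mL final, two lines in 1:1 ratio | Signal: Flow cytometry, 530 nm JC-1 signal | Dosing: Compound at 6.6 µM | Controls: Nicardipine and DMSO wells | Reagent: JC-1 as fluorescent efflux pump substrate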
MEKK2mut PB1 HTS = MEK5 binding signal on mutant MEKK2 PB1, primary screen, biochemical, multiplex bead flow cytometry, Alexa488-MEK5 | Alexa488-MEK5 binding to MEKK2 mutant | percent response, % at 10 µM | actives 0.35% (n = 290,000) | AID 1530, 2009; in the data active means percent response above about 24%, passing the limit was not always enough
MEKK3 PB1 HTS = modulators of MEKK3-MEK5 PB1 binding, primary screen, biochemical, wildtype MEKK3, multiplex bead flow cytometry, Alexa488-MEK5. Mitogen-activated protein kinase kinase kinase 3 (Homo sapiens), Q99759. AID 1529, 2009. bead-based flow cytometry, Alexa488-MEK5 binding to MEKK3; actives lie on both sides; 0 = blocked by unlabeled MEK5, 100 = vehicle. binding response (% of control), % at 10 µM. actives 1.4% (n = 290,000);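 active means binding response more than 3 SD above or below the average of its plate-row segment, actives on both sides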;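 further: Alexa488 bead fluorescence after subtracting the streptavidin-only scavenger bead signal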
ABCB1 block = ABCB1 efflux pump inhibitors, primary screen, cell-based, multiplex, flow cytometry, ABCG2 counter-screen. inhibition, % at 6.6 µM. actives 0.067% (n = 190,000). CCRF-Adr cells, JC-1 efflux; in the data active means inhibition above about 40%;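 further: higher value means more JC-1 retained so stronger ABCB1 efflux block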
MEKK2wt PB1 HTS = modulators of MEK5 binding to wildtype MEKK2, primary screen, biochemical, multiplex bead flow cytometry, Alexa488-MEK5; actives 1.1% (n = 290,000); binding response (% of control), % at 10 µM; Alexa488-MEK5 binding to MEKK2 WT; actives lie on both sides; in the data active means binding response below about 67% or above about 130%
MEKK2wt confirm = modulators of MEK5 binding to wildtype MEKK2, confirmation, biochemical, single concentration, multiplex bead flow cytometry; Alexa488-MEK5 binding to MEKK2 WT; actives lie on both sides; shares compounds with MEKK3 PB1 HTS; binding response (% of control), % at 10 µM; actives 2.4% (n = 5,900); in the data active means binding response below about 16% or above about 210%; inactive means in between
MEKK2mut-MEK5 = mutant MEKK2 PB1-MEK5 binding signal retest – biochemical, single concentration, multiplex bead flow cytometry, confirmation. shares compounds with MEKK3 PB1 HTS. Alexa488-MEK5 binding to MEKK2 mutant. percent response, % at 10 µM. actives 2% (n = 5,900). AID 1893, 2009; in the data active means percent response mostly above about 71%, no sharp cut-off; inactive means mostly below about 38%;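 further: higher means compound restores mutant binding toward wildtype level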
MEKK3 confirm = MEKK3 wild-type PB1 binding to MEK5, inhibitors, confirmation, biochemical, bead multiplex flow cytometry, single concentration, wildtype. shares compounds with MEKK3 PB1 HTS. Alexa488-MEK5 binding to MEKK3; hits give low values. binding response (% of control), % at 10 µM. actives 1.8% (n = 5,900);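 active means binding response below 72% of control, or above a set upper limit, though filed actives all read lower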
Numbers stand for hits; n = inactive; x = not tested or not shown; [ ] = dose if it differs, or a comment.

SMILES	Efflux pump inh	ABCG2 block	MEKK2mut PB1 HTS	MEKK3 PB1 HTS	ABCB1 block	MEKK2wt PB1 HTS	MEKK2wt confirm	MEKK2mut-MEK5	MEKK3 confirm
COc1ccc(CNC(=S)Nc2ccc3nc(N4CCN(C)CC4)cc(C)c3c2)cc1	n	n	n	n	n	152.0	n	n	n
O=C(O)CC1(CC(=O)Nc2ccc3ccccc3c2)CCCCC1	n	n	n	1.0[inhibitor]	n	-1.0[inhibitor]	n	n	n
Cc1cc2ccccc2n1CCNC(=O)c1cccs1	n	n	n	34[inhibitor]	n	9.0[inhibitor]	n	n	70
Cc1ccc(C(=O)Nc2ccncc2)cc1[N+](=O)[O-]	n	x	n	n	x	n	x	x	x
CCOc1ccccc1CNC(=O)CN1C(=O)CSc2ccc(S(=O)(=O)N3CCOCC3)cc21	n	x	n	n	x	n	x	x	x
Cc1nnc(NC(=O)c2nn(CC(C)C)c(=O)c3ccccc23)s1	n	n	n	n	n	n	x	x	x
Cc1cccc(OCC(=O)N/N=C/c2ccccc2C(=O)O)c1	n	n	n	132	n	n	n	n	n
O=S(=O)(Nc1ncn[nH]1)c1ccc(Cl)cc1	n	n	x	x	n	x	x	x	x
CCCCc1ccc(S(=O)(=O)Nc2ccc(C)c(NS(C)(=O)=O)c2)cc1	n	x	n	137.0	x	n	n	n	n
CC1CC(C)CN(C(=O)CN2CCN(Cc3ccc(Cl)cc3)C2=O)C1 (centres undefined)	n	n	n	128.0	n	n	n	n	n
COc1ccc(-c2csc(NC(=O)CS(=O)(=O)c3ccccc3)n2)cc1	n	x	x	x	x	x	x	x	x
O=C(NCc1ccccn1)Nc1cc(Cl)cc(Cl)c1	n	x	n	n	x	n	x	x	x
CC(C)(C)c1ccc(/C=N/NC(=O)c2ccccn2)cc1	n	n	86.0	n	n	x	n	n	n
Cc1[nH]nc2c1C(Cc1ccccc1)C(C#N)=C(N)O2 (centres undefined)	n	n	n	2.0[inhibitor]	n	3.0[inhibitor]	n	n	n
COc1cccc(NC(=O)CCNC(=O)N2CC(=O)Nc3ccccc32)c1	n	x	n	n	x	n	x	x	x
O=c1nc(Nc2ccccc2)sc2ccc([N+](=O)[O-])cc12	n	n	n	n	n	n	x	x	x
Cc1nc(CN2CCN(Cc3nc(C(c4ccccc4)c4ccccc4)no3)CC2)cs1	n	n	n	n	n	n	x	x	x
Cc1ccc(C(=O)N/C(=C\c2cccs2)C(=O)NCCc2c[nH]c3ccccc23)cc1C	n	n	n	n	n	n	x	x	x
C=CCn1cc(C(=O)OCC)c(=O)c2cc(F)c(F)cc21	n	x	n	n	x	n	x	x	x
Cc1cccc(NC(=S)NCc2ccncc2)c1C	n	n	n	n	n	n	x	x	x
Cc1sc2ncnc(Sc3ccccc3C(=O)O)c2c1C	n	n	n	n	n	n	x	x	x
CC(=O)Nc1ccc(NC(=O)C(C)OC(=O)c2ccc(S(=O)(=O)N3CCCCCC3)cc2)cc1 (centres undefined)	n	x	x	x	x	x	x	x	x
CCCCOC(=O)c1ccc(NC(=O)C(=O)NCc2ccco2)cc1	n	n	n	136.0	n	n	n	n	n
CC(=O)c1ccccc1NS(C)(=O)=O	n	n	n	n	n	n	x	x	x
COc1ccc(-c2noc(CCC(=O)Nc3ccc(C)c(C)c3)n2)cc1	n	n	n	0.0[inhibitor]	n	-7.0[inhibitor]	n	n	n
SMILES	Efflux pump inh	ABCG2 block	MEKK2mut PB1 HTS	MEKK3 PB1 HTS	ABCB1 block	MEKK2wt PB1 HTS	MEKK2wt confirm	MEKK2mut-MEK5	MEKK3 confirm
COC(=O)c1ccccc1NC(=O)[C@@H]1CCC(=O)N1C1OC(=O)c2c1ccc(OC)c2OC (some centres undefined)	n	x	n	n	x	n	x	x	x
Cc1nnc(SCC(=O)NNC(=O)c2ccc(Br)cc2)n1C	n	n	557	n	n	717	n	n	n
N#Cc1ccc(CSc2nc(N)cc(N)n2)cc1	n	x	n	n	x	n	x	x	x
O=C(Nc1ccnc(-c2ccncc2)n1)c1ccc(Cl)cc1	n	n	n	n	n	n	x	x	x
O=C(Cn1nnc(-c2cccs2)n1)NNC(=O)c1ccccc1Cl	n	x	n	128	x	n	n	n	n
COc1ccc(OCCOc2ccc(C)nc2[N+](=O)[O-])cc1	n	n	n	n	n	n	x	x	x
NS(=O)(=O)c1ccc(Nc2ccc3nonc3c2[N+](=O)[O-])cc1	n	n	n	133	n	n	n	n	n
CSc1nsc(SCC(=O)Nc2ccc(C(=O)O)cc2)n1	n	x	n	n	x	n	x	x	x
CC1(C)CC(=O)C(Sc2ccc(Br)cc2)=C(O)C1	n	n	n	73.0[inhibitor]	n	n	n	n	n
COc1cc(OC)c2c(-c3ccccc3)cc(=O)oc2c1C(CCN1CCCCC1)c1ccc2c(c1)OCO2 (centres undefined)	x	x	28	n	x	177	n	n	n
CCN1CCN(c2cc(N3CCc4ccccc4C3)c(F)cc2[N+](=O)[O-])CC1	n	n	n	n	n	151.0	n	n	n
COc1ccc(CN2C(=O)NC3(CCCCCC3)C2=O)cc1F	n	n	n	n	n	n	x	x	x
COc1cc(OC)cc(C(=O)N2CCC(C(=O)Nc3ccc4c(c3)OCCO4)CC2)c1	n	n	n	146	n	n	n	n	n
CN1CCN(CCCNC(=O)c2cc3c(-c4ccc(Cl)cc4)nn(C)c3s2)CC1	n	n	n	n	n	180	n	n	n
CCOC(=O)Nc1cc(Br)c2c(c1)OCCO2	n	n	n	0.0[inhibitor]	n	-4.0[inhibitor]	n	n	n
COc1ccc(COC(=O)c2ccc(Br)c(S(=O)(=O)N3CCOCC3)c2)cc1F	n	x	x	x	x	x	x	x	x
CN1/C(=C\C(=O)c2cccnc2)C(C)(C)c2ccccc21	n	n	n	147	n	n	n	n	n
O=C(Nc1cccc(O)c1)c1cc(S(=O)(=O)N2CCCC2)ccc1Cl	n	n	n	n	n	n	x	x	x
CC[N+](C)(CC)CCOC(=O)C1c2ccccc2Oc2ccccc21	n	x	x	x	x	x	x	x	x
O=C(C[n+]1cc(-c2ccc(Cl)cc2)n2c1CCC2)N1c2ccccc2Sc2ccccc21	n	n	n	n	n	157	n	n	n
COc1cccc(CN2CCCCC2C(=O)O)c1 (centres undefined)	n	n	n	40.0[inhibitor]	n	n	n	n	n
